{"source": "ChEMBL document CHEMBL1129253", "about": "“Synthesis and pharmacological activity of triazole derivatives inhibiting eosinophilia” (1996)", "key": {"Rattus norvegicus [1]": {"tested_on": "Rattus norvegicus", "test": "Tested for sephadex-induced lung Eosinophilia inhibition at 30 mg/kg in rat", "format": "functional", "outline": "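Male Wistar rats (5/group) received 1 mL Sephadex G-200 (0.5 mg/mL in saline, boiled 5 h) by tail vein on days 0, 3 and 5. Drug or vehicle was given ip 10 min before each injection. On day 7, lungs were lavaged three times with heparinized PBS at 37 °C. Eosinophils and total cells were counted in Hinkelman reagent. % inhibition compares group-mean eosinophil/total ratios with vehicle.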"}, "Rattus norvegicus [2]": {"tested_on": "Rattus norvegicus", "test": "Inhibitory activity against eosinophilia when administered orally in rats", "conditions": "po, read-out: ID50 (the source's name)"}, "Rattus norvegicus [3]": {"tested_on": "Rattus norvegicus", "test": "Inhibitory activity against eosinophilia when administered intraperitoneally in rats", "conditions": "ip, read-out: ID50 (the source's name)"}}}
{"molecule": "CCCCCC/N=C(\\S)n1ncnc1N", "values": [{"measurement": "inhibition in vivo at 30 mg/kg", "setting": "Rattus norvegicus [1]", "result": -1, "unit": "%"}]}
{"molecule": "C/N=C(\\S)n1nc(C)nc1N", "values": [{"measurement": "inhibition in vivo at 30 mg/kg", "setting": "Rattus norvegicus [1]", "result": 13, "unit": "%"}]}
{"molecule": "CNC(=S)n1ncnc1NC", "values": [{"measurement": "inhibition in vivo at 30 mg/kg", "setting": "Rattus norvegicus [1]", "result": -1, "unit": "%"}]}
{"molecule": "C/N=C(\\S)n1nc(-c2ccc(C#N)cc2)nc1N", "values": [{"measurement": "inhibition in vivo at 30 mg/kg", "setting": "Rattus norvegicus [1]", "result": 87, "unit": "%"}]}
{"molecule": "CSC(=S)n1ncnc1N", "values": [{"measurement": "inhibition in vivo at 30 mg/kg", "setting": "Rattus norvegicus [1]", "result": 36, "unit": "%"}]}
{"molecule": "C/N=C(\\S)Nc1ccc(-c2nc(N)n(/C(S)=N/C)n2)cc1", "values": [{"measurement": "inhibition in vivo at 30 mg/kg", "setting": "Rattus norvegicus [1]", "result": 31, "unit": "%"}]}
{"molecule": "C/N=C(\\S)c1ncccc1N", "values": [{"measurement": "inhibition in vivo at 30 mg/kg", "setting": "Rattus norvegicus [1]", "result": 9, "unit": "%"}]}
{"molecule": "C/N=C(\\S)n1nc(-c2ccc(C)cc2)nc1N", "values": [{"measurement": "inhibition in vivo at 30 mg/kg", "setting": "Rattus norvegicus [1]", "result": 65, "unit": "%"}]}
{"molecule": "C/N=C(\\S)c1cccnc1N", "values": [{"measurement": "inhibition in vivo at 30 mg/kg", "setting": "Rattus norvegicus [1]", "result": 27, "unit": "%"}]}
{"molecule": "CCC/N=C(\\S)n1ncnc1N", "values": [{"measurement": "inhibition in vivo at 30 mg/kg", "setting": "Rattus norvegicus [1]", "result": 93, "unit": "%"}]}
{"molecule": "Nc1ncnn1/C(S)=N/CCCCCO", "values": [{"measurement": "inhibition in vivo at 30 mg/kg", "setting": "Rattus norvegicus [1]", "result": -17, "unit": "%"}]}
{"molecule": "CNC(=S)n1nc(-c2ccc(OC)cc2)nc1N", "values": [{"measurement": "inhibition in vivo at 30 mg/kg", "setting": "Rattus norvegicus [1]", "result": 70, "unit": "%"}]}
{"molecule": "Nc1ncnn1/C(S)=N/C1CCCCC1", "values": [{"measurement": "inhibition in vivo at 30 mg/kg", "setting": "Rattus norvegicus [1]", "result": 31, "unit": "%"}]}
{"molecule": "C/N=C(\\S)n1nc(-c2ccc(Cl)cc2)nc1N", "values": [{"measurement": "inhibition in vivo at 30 mg/kg", "setting": "Rattus norvegicus [1]", "result": 88, "unit": "%"}, {"measurement": "ED50", "setting": "Rattus norvegicus [2]", "result": 0.3, "unit": "mg/kg"}, {"measurement": "ED50", "setting": "Rattus norvegicus [3]", "result": 0.07, "unit": "mg/kg"}]}
{"molecule": "CNC(=S)n1nc(SC)nc1N", "values": [{"measurement": "inhibition in vivo at 30 mg/kg", "setting": "Rattus norvegicus [1]", "result": 54, "unit": "%"}]}
{"molecule": "CNC(=O)n1ncnc1N", "values": [{"measurement": "inhibition in vivo at 30 mg/kg", "setting": "Rattus norvegicus [1]", "result": 40, "unit": "%"}]}
{"molecule": "CS(=O)(=O)n1ncnc1N", "values": [{"measurement": "inhibition in vivo at 30 mg/kg", "setting": "Rattus norvegicus [1]", "result": -40, "unit": "%"}]}
{"molecule": "C/N=C(\\S)n1cnc(N)n1", "values": [{"measurement": "inhibition in vivo at 30 mg/kg", "setting": "Rattus norvegicus [1]", "result": 25, "unit": "%"}]}
{"molecule": "CCOC(=O)C(=O)Nc1ccc(-c2nc(N)n(/C(S)=N/C)n2)cc1", "values": [{"measurement": "inhibition in vivo at 30 mg/kg", "setting": "Rattus norvegicus [1]", "result": 49, "unit": "%"}]}
{"molecule": "C/N=C(\\S)n1nnnc1N", "values": [{"measurement": "inhibition in vivo at 30 mg/kg", "setting": "Rattus norvegicus [1]", "result": 53, "unit": "%"}]}
{"molecule": "Nc1ncnn1/C(S)=N/c1ccccc1", "values": [{"measurement": "inhibition in vivo at 30 mg/kg", "setting": "Rattus norvegicus [1]", "result": -7, "unit": "%"}]}
{"molecule": "S=C(NC1CCCCC1)n1cncn1", "values": [{"measurement": "inhibition in vivo at 30 mg/kg", "setting": "Rattus norvegicus [1]", "result": 0, "unit": "%"}]}
{"molecule": "CCOCCC/N=C(\\S)n1ncnc1N", "values": [{"measurement": "inhibition in vivo at 30 mg/kg", "setting": "Rattus norvegicus [1]", "result": 1, "unit": "%"}]}
{"molecule": "C/N=C(\\S)c1sccc1N", "values": [{"measurement": "inhibition in vivo at 30 mg/kg", "setting": "Rattus norvegicus [1]", "result": 4, "unit": "%"}]}
{"molecule": "C/N=C(\\S)c1c[nH]nc1N", "values": [{"measurement": "inhibition in vivo at 30 mg/kg", "setting": "Rattus norvegicus [1]", "result": -22, "unit": "%"}]}
{"molecule": "C/N=C(\\S)n1nccc1N", "values": [{"measurement": "inhibition in vivo at 30 mg/kg", "setting": "Rattus norvegicus [1]", "result": 27, "unit": "%"}]}
{"molecule": "C/N=C(\\S)c1ccccc1N", "values": [{"measurement": "inhibition in vivo at 30 mg/kg", "setting": "Rattus norvegicus [1]", "result": 47, "unit": "%"}]}
{"molecule": "C/N=C(\\S)c1nccnc1N", "values": [{"measurement": "inhibition in vivo at 30 mg/kg", "setting": "Rattus norvegicus [1]", "result": 27, "unit": "%"}]}
{"molecule": "C/N=C(\\S)n1nc(N)nc1N", "values": [{"measurement": "inhibition in vivo at 30 mg/kg", "setting": "Rattus norvegicus [1]", "result": 53, "unit": "%"}]}
{"molecule": "CN(C)C(=S)n1ncnc1N", "values": [{"measurement": "inhibition in vivo at 30 mg/kg", "setting": "Rattus norvegicus [1]", "result": 34, "unit": "%"}]}
{"molecule": "C/N=C(\\S)n1nc(-c2ccccc2)nc1N", "values": [{"measurement": "inhibition in vivo at 30 mg/kg", "setting": "Rattus norvegicus [1]", "result": 54, "unit": "%"}]}
{"molecule": "C/N=C(\\S)c1[nH]cnc1N", "values": [{"measurement": "inhibition in vivo at 30 mg/kg", "setting": "Rattus norvegicus [1]", "result": 5, "unit": "%"}]}
{"molecule": "Nc1ncnn1/C(S)=N/Cc1ccccc1", "values": [{"measurement": "inhibition in vivo at 30 mg/kg", "setting": "Rattus norvegicus [1]", "result": 40, "unit": "%"}]}
{"molecule": "C/N=C(\\S)n1ncnc1N", "values": [{"measurement": "inhibition in vivo at 30 mg/kg", "setting": "Rattus norvegicus [1]", "result": 93, "unit": "%"}]}
{"molecule": "CCCC/N=C(\\S)n1ncnc1N", "values": [{"measurement": "inhibition in vivo at 30 mg/kg", "setting": "Rattus norvegicus [1]", "result": 21, "unit": "%"}]}
